Source: PubChem (Broad Institute)
Statin myotox sup – suppressors of statin myotoxicity in C2C12 myotubes, primary screen, cell-based, single point, plate reader. rescue of ATP level, % at 7.49 µM. C2C12 myotubes + simvastatin, ATP luminescence, 48 h; scaled: DMSO 0, geranylgeraniol control 100. hit rate 0.78% among 330,000. AID 602340, 2012;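 active means mean ATP rescue above about 67%, or every replicate alone reaching that limit, limit read from the data, passing the limit was not always enough; inconclusive means no clear call, values can overlap the other calls; inactive means mean under the limit and some replicate under it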;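 further: myotubes were challenged with 10 µM simvastatin during compound exposure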
SIRT5 block – SIRT5 desuccinylase inhibitors, primary screen, biochemical, fluorescence imaging, single point, set 5 | Purified SirT5, succinyl-peptide AMC, trypsin-coupled fluorescence | inhibition, % at 15 µM | hit rate 1.1% among 330,000 | AID 652115, 2013; in the data active means inhibition above about 15%; inconclusive means no clear call, values can overlap the other calls
Target sequence (Q9NXA8 whole entry, looked up): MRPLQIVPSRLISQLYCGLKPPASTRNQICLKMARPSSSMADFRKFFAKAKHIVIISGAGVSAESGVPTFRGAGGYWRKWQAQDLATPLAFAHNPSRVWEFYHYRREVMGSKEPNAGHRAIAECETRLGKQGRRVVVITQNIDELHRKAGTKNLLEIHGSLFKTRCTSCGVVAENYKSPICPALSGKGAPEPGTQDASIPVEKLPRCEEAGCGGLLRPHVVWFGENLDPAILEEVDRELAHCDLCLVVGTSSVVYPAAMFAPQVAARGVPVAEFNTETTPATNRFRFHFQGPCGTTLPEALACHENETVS
S100A4 inh HTS – inhibitors of S100A4-myosin IIA peptide binding, primary screen, biochemical, fluorescence polarization, TAMRA-MyoIIA peptide; AID 652163, 2013; Protein S100-A4 (Homo sapiens), P26447; hit rate 0.14% among 360,000; inhibition, % at 10.7 µM;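 active means mean inhibition of at least 70% across replicates, with every replicate also reaching that level; inconclusive means mean inhibition reaches 70% but some replicates fall short; inactive means mean inhibition below 70%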
Target sequence (P26447 whole entry, looked up): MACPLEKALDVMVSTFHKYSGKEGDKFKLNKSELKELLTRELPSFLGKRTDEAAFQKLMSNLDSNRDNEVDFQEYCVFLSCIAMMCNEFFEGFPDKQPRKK
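Test system – S100A4 monomer (human) · Compound – single-point compound testing · Schedule – 5 min incubation before reading · Probe or stimulus – TAMRA-labelled myosin IIA heavy-chain peptide probe, 5 nM · Benchmarks – neutral control DMSO, positive control TFP · Medium – Calcium-containing HEPES buffer, pH 7.2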
Cneo AK release – Cryptococcus neoformans cell lysis inducers, primary screen, AK release luminescence, single concentration; hit rate 0.2% among 360,000; C. neoformans lysis, adenylate kinase release luminescence, 4 h; normalised: neutral wells 0, clomiphene wells 100; lysis activity, % at 15 µM;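 active means mean lysis activity across replicates of at least 80%, whatever share of replicates individually reach that level; inactive means mean lysis activity below 80%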
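Material: C. neoformans cells | Amount: Yeast cell density of 5 × 10^6 cells/mL | Medium: Fresh YPD growth medium | Dosing: Single dose | Times: Static 4 h at 37 °C with compound, 1 h detection | Detection: AK luminescence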
Ecoli rRNA inh – reduced GFP signal of wild-type E. coli, primary screen, bacterial rRNA inhibitor project, GFP/RFP fluorescence, OD600, single point; hit rate 1.6% among 350,000; E. coli WT GFP vs humanized-ribosome RFP mutants, 24 h; stronger effect = lower value; DMSO median 0, no signal -100; GFP signal change (wild-type ribosome), % (concentration not given with the values);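 active means significant combined selectivity score with lowered wild-type GFP, culture density cut under 30%, mutant RFP and density less affected; inactive means any of these conditions unmet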
PGC1a acetyl inh – inhibitors of PGC1a acetylation signal, primary screen, cell-based, U2OS, AlphaScreen, inhibitor mode | AlphaScreen anti-acetyl-lysine; with virally co-expressed GCN5 acetyltransferase | inhibition, % at 15.6 µM | hit rate 0.17% among 350,000;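 active means every replicate shows inhibition of at least 40%; inconclusive means mean inhibition at least 40% but some replicate below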;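 further: 0% = neutral control wells and 100% = positive control wells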
C2C12 COX5a inh – inhibitors of PGC-1a-driven COX5a expression, dose response, cell-based, C2C12 myotubes, RT-qPCR, cherry-picked samples; AID 743461, 2014; 45 tested, under 10 active; maximal activity, %; C2C12 myotubes PGC-1a adenovirus; shares compounds with PGC1a acetyl inh;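 active means fitted dose curve reaching 40% activity at or below the highest valid dose tested; inconclusive means flat fit between 30% and 70%, or an unusable fit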
AID743468 – change in PGC-1a target gene PDK4 expression, dose response, C2C12 myotubes, RT-qPCR, cherry-pick | shares compounds with PGC1a acetyl inh | PGC-1a adenovirus, PDK4 mRNA qPCR | PDK4 expression increase, % at 19.5 µM | 45 tested, under 10 active | AID 743468, 2014;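 active means fitted curve reaching a 40% PDK4 expression rise at or below the top valid tested dose; inconclusive means no clear call, values can overlap the other calls; inactive means the rest, including shifts the wrong way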
* = called active by the depositor; ? = inconclusive; nt = no result given; ! = a repeat was not active; [ ] = dose if it differs, or a comment. Hits are enriched below; roughly 3% of the tested compounds scored in any of these assays.

SMILES | Statin myotox sup | SIRT5 block | S100A4 inh HTS | Cneo AK release | Ecoli rRNA inh | PGC1a acetyl inh | others
CN1OC[C@@H]2CN(C(=O)CCc3ccccc3)[C@H](c3ccc(-n4ccnc4)cc3)C[C@@H]21 | 1 | 0 | -11 | -2 | 8 | 1
COc1ccc(S(=O)(=O)N(C)C[C@H]2Oc3ccc(NC(=O)C4CCCCC4)cc3CC(=O)N([C@H](C)CO)C[C@H]2C)cc1 | -8 | 2 | 3 | -12 | -3 | 6
Cc1cc(C)cc(OC(=O)CS(=O)c2ccc(C(F)(F)F)cc2[N+](=O)[O-])c1 (stereo not drawn) | -27 | nt | nt | -2 | nt | -64 | C2C12 COX5a inh=-29;AID743468=-15
COc1ccc(CNC(=S)Nc2ccc(F)c(Cl)c2)cc1OC | nt | -1 | -3 | nt | -27* | -3
CCCN(CC)c1ncnc2[nH]ncc12 | -1 | -9 | 2 | 1 | 5 | ? | C2C12 COX5a inh=15;AID743468=62*
Cc1ccc(-c2nc(NC(=O)c3nn(C)cc3[N+](=O)[O-])sc2C)cc1 | -135 | 2 | -15 | -7 | 1 | 96* | C2C12 COX5a inh=-25;AID743468=4[6.8 µM]
Cc1ccc(S(=O)(=O)N(C)C[C@@H]2OCCCC[C@H](C)Oc3ccc(NS(=O)(=O)c4ccc(Cl)cc4)cc3C(=O)N([C@@H](C)CO)C[C@H]2C)cc1 | -21 | 22* | 2 | 1 | -2 | 4
O=C(Nc1ccc(N2CCN(Cc3ccccc3F)CC2)cc1)c1ccc([N+](=O)[O-])o1 | nt | -2 | -1 | -1 | nt | 73* | C2C12 COX5a inh=-40;AID743468=15
COC(=O)c1nn(-c2ccccc2)ccc1=O | nt | nt | nt | nt | nt | 44* | C2C12 COX5a inh=-33;AID743468=-11
C[C@@H]1CN([C@H](C)CO)C(=O)Cc2cc(NC(=O)Nc3ccc4c(c3)OCO4)ccc2O[C@@H]1CN(C)Cc1ccc(Oc2ccccc2)cc1 | -94 | 1 | -5 | -2 | -2 | -5
Cc1ccc(S(=O)(=O)N(C)C[C@H]2Oc3cc(C#Cc4ccncc4)ccc3S(=O)(=O)N([C@H](C)CO)C[C@H]2C)cc1 | -12 | 15 | -25 | -4 | 0 | 44* | C2C12 COX5a inh=23;AID743468=-8
c1ccc2c(c1)CCc1ccccc1C2=C1CCNCC1 | nt | -1 | 1 | nt | -36* | -17
COc1ccc(NC(=O)COc2ccc(C(=O)OCC(=O)N(C(C)C)C(C)C)cc2OC)cc1 | 8 | -3 | 0 | -1 | -27* | -2
Cn1nnnc1SCC(=O)NCc1cccc(C(=O)O)c1 | -15 | nt | nt | 5 | nt | ? | C2C12 COX5a inh=-26;AID743468=-6
O=C(CCN1CCCCC1)NCC[C@@H]1CC[C@@H](NC(=O)c2ccc(F)cc2)[C@H](CO)O1 | 11 | 8 | 33 | -2 | 2 | 11
Cc1ccc(-c2ccc(C3[C@@H]4CN(C(=O)Nc5ccc(C(F)(F)F)cc5)C[C@H]3N4)cc2)cc1 (stereo partly drawn) | nt | -5 | -10 | nt | -60 | 70*! | C2C12 COX5a inh=-32;AID743468=-15
C[C@H]1CN([C@@H](C)CO)S(=O)(=O)c2ccc(C#CCN(C)C)cc2O[C@H]1CN(C)C(=O)C1CCC1 | 1 | -1 | -1 | 0 | -2 | 9
CC1(C)Cc2c(sc3ncnc(NNC(=S)NCc4ccccc4)c23)CO1 | nt | -5 | 4 | nt | -34* | nt
C=CS(=O)(=O)N(Cc1ccccc1Br)[C@H](CO)Cc1ccccc1 | -1 | nt | -1 | -2 | -7 | ? | C2C12 COX5a inh=-24;AID743468=-29
Cc1ccc(S(=O)(=O)Nc2ccc3c(c2)C(=O)N([C@@H](C)CO)C[C@@H](C)[C@@H](CN(C)C(=O)CCC(F)(F)F)OCCCC[C@H](C)O3)cc1 | nt | 5 | -4 | -8 | -1 | 7
O=C(N[C@H]1CC[C@H](CCNC(=O)C2CCC2)O[C@H]1CO)c1ccncc1 | 4 | 4 | 6 | -2 | 1 | -3
COc1ccc(C(=O)COC(=O)CCN2C(=O)C3C4CC(C(Br)C4Br)C3C2=O)cc1 (stereo not drawn) | -3 | nt | nt | 0 | nt | 5
CCOc1ccc(C(=O)Nc2ccc(N3CCCC3)cc2)cc1 | -1 | nt | nt | nt | nt | -1
C[C@@H]1CN([C@@H](C)CO)S(=O)(=O)c2ccc(-c3ccccc3)cc2O[C@@H]1CN(C)S(C)(=O)=O | 0 | -2 | -26 | 3 | -5 | 0
COc1ccc(/C=N/NC(=O)c2cccnc2)cc1CN1CCCc2ccccc21 | nt | -1 | 0 | nt | -28* | nt
SMILES | Statin myotox sup | SIRT5 block | S100A4 inh HTS | Cneo AK release | Ecoli rRNA inh | PGC1a acetyl inh | others
O=C(c1cccc(F)c1)N1CCCC(C(=O)N2CCCCC2)C1 (stereo not drawn) | 31 | 22* | -2 | -2 | 8 | 5
CCCNC(=O)N1[C@@H]2c3cccc(=O)n3C[C@H]1[C@H](CO)[C@H]2C(=O)N1CCC(Cc2ccccc2)CC1 | -9 | -1 | 2 | -1 | 0 | nt
CC1CN(S(=O)(=O)c2ccc(CN3C(=O)c4cccnc4C3=O)s2)c2ccccc2O1 (stereo not drawn) | 0 | 24* | -2 | 2 | 0 | -1
CC(=O)N(C)C[C@H]1Oc2cc(C#CCC(C)C)ccc2S(=O)(=O)N([C@H](C)CO)C[C@H]1C | -2 | -1 | -3 | -5 | 0 | -2
CO[C@H]1CN(C)C(=O)c2cc(NC(=O)C3CC3)ccc2OC[C@@H](C)N(C(=O)C2CCCCC2)C[C@H]1C | 10 | -1 | -13 | -7 | -2 | 1
COc1ccccc1NC(=O)N(C)C[C@@H]1Oc2ncc(Br)cc2C(=O)N([C@H](C)CO)C[C@H]1C | 4 | -2 | -2 | 0 | 0 | -5
CCOC(=O)c1c2c(n(C)c1C)C(=O)C(=O)c1ccc(Br)cc1-2 | -295 | nt | nt | -4 | nt | -83 | C2C12 COX5a inh=-37;AID743468=-31[6.8 µM]
C[C@H](CO)N1C[C@H](C)[C@@H](CN(C)Cc2cccnc2)Oc2cc(C#CC3CCCCC3)ccc2S1(=O)=O | -46 | -7 | 0 | -5 | -4 | ? | C2C12 COX5a inh=39;AID743468=2
CC1([N+](=O)[O-])COC(c2cccc3ccccc23)OC1 (stereo not drawn) | 22 | nt | 6 | 2 | -22* | -1
COc1cc(/C=C2\SC(=S)N(NC(=O)c3ccncc3)C2=O)ccc1O | nt | 0 | -6 | nt | 5 | -9
OC[C@H]1[C@@H](c2ccc(/C=C/c3ccccc3)cc2)[C@@H]2CN(Cc3cccnc3)CCCCN12 | 8 | nt | nt | 1 | 6 | -10
CCS(=O)(=O)N1CC2(CN(C)[C@@H](CO)c3c2c2ccc(OC)cc2n3C)C1 | nt | 2 | 18 | nt | -1 | 6
